The structures appear in SMILES notation.

These results are taken from ChEMBL document CHEMBL1152770, “Inhibitors of hepatitis C virus polymerase: synthesis and biological characterization of unsymmetrical dialkyl-hydroxynaphthalenoyl-benzothiadiazines” (J Med Chem, 2009).

Data set [1] is described as follows: Metabolic stability in rat liver microsomes assessed as intrinsic clearance. Format: ADME, Microsome. A general note: Liver microsomes are a subcellular fraction often used to study metabolism.
Data set [2] is described as follows: Metabolic stability in dog liver microsomes assessed as intrinsic clearance. Format: ADME, Canis lupus familiaris, Microsome.
The nature of data set [3]: Metabolic stability in monkey liver microsomes assessed as intrinsic clearance. To be noted: rhesus monkey. Format: ADME, Macaca mulatta, Microsome.
A short description of data set [4]: Metabolic stability in human liver microsomes assessed as intrinsic clearance. In kind it is ADME, Microsome.
In data set [5] the test system is Hepatocyte. Kind of data set: Metabolic stability in rat hepatocytes assessed as intrinsic clearance. Format: ADME, cell-based, Liver.
Data set [6] can be described thus: Metabolic stability in dog hepatocytes assessed as intrinsic clearance. In kind it is ADME, cell-based, Canis lupus familiaris, Liver, Hepatocyte.
The nature of data set [7]: Metabolic stability in monkey hepatocytes assessed as intrinsic clearance. Format: ADME, cell-based, Macaca mulatta, Liver, Hepatocyte. To be noted: rhesus monkey.
In data set [8] the test system is Hepatocyte. Briefly: Metabolic stability in human hepatocytes assessed as intrinsic clearance. Format: ADME, cell-based, Liver.
Data set [9] is described as follows: Cytotoxicity against human HuH7 cells by MTT assay. In kind it is cell-based, Huh-7. To be noted: read-out: TD50 (the source's name). The procedure, abridged:
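Cytotoxicity in Huh-7 replicon cultures measured by MTT colorimetric assay after the four-day incubation.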
(In general: Tetrazolium dyes change colour on reduction, which living cells bring about.)

The test system of data set [10] is Hepatitis C virus. Briefly: Ratio of EC50 for HCV isolate Con1 in presence of 40% human serum to EC50 for HCV isolate Con1. In kind it is functional, Hepacivirus hominis. The procedure, abridged:
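Genotype 1b-con1 subgenomic replicon in Huh-7 cells. Four-day incubation with inhibitor in medium with 5% FBS, with or without 40% human serum. EC50 from the fall in HCV RNA copy number by real-time PCR. Ratio is EC50 with serum over EC50 without.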

A short description of data set [11]: Elimination half life in rat at 5 mg/kg, iv. Format: ADME, organism-based. More on the design: dose 5 mg/kg, route intravenous. The note with it: in vivo, read-out: beta t1/2 (converted). The procedure, abridged:
(§1)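 Vehicle DMSO:PEG400 (10:90, v/v). Dosing at 5 mg/kg in rat and monkey; dog 5 mg/kg or 2.5 mg/kg. Protein precipitation with acetonitrile, then LC-MS/MS in negative-ion MRM (m/z 516.2→437.0) against spiked standards with internal standard.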

Data set [12] can be described thus: Volume of distribution at steady state in rat at 5 mg/kg, iv. In kind it is ADME, organism-based. More on the design: dose 5 mg/kg, route intravenous. The note with it: in vivo, read-out: Vdss. An outline of the steps:
(§2)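 Single intravenous dose. Heparinized plasma sampled at 0.1, 0.25, 0.5, 1, 2, 4, 6, 9, 12 and 24 h, plus 3 and 15 h in dog. Drug was isolated by acetonitrile protein precipitation and quantified by LC-MS in negative-ion MRM mode (m/z 516.2→437.0) against an internal standard. Concentrations came from unweighted linear regression of spiked standards.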

The nature of data set [13]: Terminal phase volume of distribution in rat at 5 mg/kg, iv. More on the design: dose 5 mg/kg, route intravenous. In kind it is ADME, organism-based. To be noted: in vivo, read-out: Vbeta. The procedure, abridged:
as §2

Data set [14] is described as follows: AUC in rat at 5 mg/kg, iv. In kind it is ADME, organism-based. More on the design: dose 5 mg/kg, route intravenous. To be noted: plasma. An outline of the steps:
as §1

A short description of data set [15]: Plasma clearance in rat at 5 mg/kg, iv. Format: ADME, organism-based. The arrangement: dose 5 mg/kg, route intravenous. An outline of the steps:
as §1

Data set [16] in a line: Drug level in rat liver at 5 mg/kg, po after 6 hrs. Format: ADME, organism-based. The arrangement: dose 5 mg/kg, route oral. The note with it: read-out: Drug uptake. The procedure, abridged:
(§3)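 Rats dosed orally at 5 mg/kg, four groups, sacrificed at 6 and 12 h. Plasma and liver homogenate extracted by acetonitrile protein precipitation with internal standard and quantified by LC-MS (negative-ion MRM). Liver/plasma ratio taken from the two concentrations.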

Data set [17] can be described thus: Drug level in rat liver at 5 mg/kg, po after 12 hrs. To be noted: read-out: Drug uptake. More on the design: dose 5 mg/kg, route oral. In kind it is ADME, organism-based. The procedure, abridged: as §3
Data set [18] can be described thus: Elimination half life in dog at 5 mg/kg, iv. Format: ADME, organism-based, Canis lupus familiaris. The arrangement: dose 5 mg/kg, route intravenous. The note with it: in vivo, read-out: beta t1/2 (converted). An outline of the steps:
as §1

Data set [19] is described as follows: Volume of distribution at steady state in dog at 5 mg/kg, iv. In kind it is ADME, organism-based, Canis lupus familiaris. The arrangement: dose 5 mg/kg, route intravenous. The note with it: in vivo, read-out: Vdss. The procedure, abridged:
as §2

The nature of data set [20]: Terminal phase volume of distribution in dog at 5 mg/kg, iv. In kind it is ADME, organism-based, Canis lupus familiaris. The arrangement: dose 5 mg/kg, route intravenous. To be noted: in vivo, read-out: Vbeta. An outline of the steps:
as §1

The nature of data set [21]: AUC in dog at 5 mg/kg, iv. In kind it is ADME, organism-based, Canis lupus familiaris. The arrangement: dose 5 mg/kg, route intravenous. The note with it: plasma. The procedure, abridged:
as §1

A short description of data set [22]: Plasma clearance in dog at 5 mg/kg, iv. Format: ADME, organism-based, Canis lupus familiaris. More on the design: dose 5 mg/kg, route intravenous. An outline of the steps: as §1
Data set [23] is described as follows: Elimination half life in monkey at 5 mg/kg, iv. Format: ADME, organism-based, Macaca mulatta. The arrangement: dose 5 mg/kg, route intravenous. The note with it: rhesus monkey, in vivo, read-out: beta t1/2 (converted). The procedure, abridged: as §1
Data set [24] in a line: Volume of distribution at steady state in monkey at 5 mg/kg, iv. The arrangement: dose 5 mg/kg, route intravenous. Format: ADME, organism-based, Macaca mulatta. To be noted: rhesus monkey, in vivo, read-out: Vdss. An outline of the steps: as §2
Data set [25] can be described thus: Terminal phase volume of distribution in monkey at 5 mg/kg, iv. The note with it: rhesus monkey, in vivo, read-out: Vbeta. In kind it is ADME, organism-based, Macaca mulatta. The arrangement: dose 5 mg/kg, route intravenous. An outline of the steps:
as §2

A short description of data set [26]: AUC in monkey at 5 mg/kg, iv. Format: ADME, organism-based, Macaca mulatta. More on the design: dose 5 mg/kg, route intravenous. To be noted: rhesus monkey, plasma. The procedure, abridged:
as §1

A short description of data set [27]: Plasma clearance in monkey at 5 mg/kg, iv. In kind it is ADME, organism-based, Macaca mulatta. More on the design: dose 5 mg/kg, route intravenous. The note with it: rhesus monkey. An outline of the steps: as §1
The nature of data set [28]: Inhibition of HCV isolate BK NS5B polymerase after 3 hrs by scintillation counting.
A short description of data set [29]: Inhibition of HCV isolate H77 NS5B polymerase after 3 hrs by scintillation counting.
Data set [30] concerns Hepatitis C virus. Briefly: Antiviral activity against HCV isolate Con1 in human Huh7 cells assessed as reduction in viral RNA after 4 days by RT-PCR. The note with it: isolate Con1, Huh-7, 96 h.
Data set [31] has as its system Hepatitis C virus. Kind of data set: Antiviral activity against HCV 1a containing chimeric genotype 1a-H77/1b-con1 subgenom in human Huh7 cells assessed as reduction in viral RNA after 4 days by RT-PCR. To be noted: subtype 1a, Huh-7, 96 h.
Data set [32] is described as follows: Plasma concentration in rat at 5 mg/kg, po after 6 hrs. Format: ADME, organism-based. The arrangement: dose 5 mg/kg, route oral. An outline of the steps: as §1
A short description of data set [33]: Plasma concentration in rat at 5 mg/kg, po after 12 hrs. Format: ADME, organism-based. More on the design: dose 5 mg/kg, route oral. An outline of the steps: as §1
Data set [34] in a line: Ratio of drug level in liver to plasma in rat at 5 mg/kg, po after 6 hrs. In kind it is ADME, organism-based. The arrangement: dose 5 mg/kg, route oral. The procedure, abridged: as §3
Data set [35] is described as follows: Ratio of drug level in liver to plasma in rat at 5 mg/kg, po after 12 hrs. In kind it is ADME, organism-based. More on the design: dose 5 mg/kg, route oral. The procedure, abridged: as §3

As a reminder, the microsomal CLint is a measure of how fast metabolising enzymes remove a compound, apart from limits set by blood flow. As a reminder, the AUC is concentration integrated over time. A word on the clearance: it is a measure of how efficiently the substance is removed, as volume per time. The IC50 is the midpoint of a concentration-inhibition curve. As usually defined, the EC50 is the midpoint of the concentration-response curve. As to `CC(C)CC[C@@]1(C)C(=O)C(C2=NS(=O)(=O)c3cc(NS(C)(=O)=O)ccc3N2)=C([O-])c2ccccc21.[Na+]`, the microsomal CLint stood at 36.3 µL/min/mg in [1], 3.5 µL/min/mg in data set [2], 62 µL/min/mg in [3] and 29.6 µL/min/mg in data set [4]. The CL amounted to 9 µL/min/mg in the data set on Hepatocyte [5], 2.2 µL/min/mg in data set [6], 29.2 µL/min/mg in data set [7] and 6.8 µL/min/mg with Hepatocyte [8]. Further, the CC50 in [9] worked out at 35.3 µM. Also, the “Ratio EC50” value in the data set with Hepatitis C virus [10] amounted to 14. Further, the half-life in data set [11] was 72 min; in data set [18] it was 162 min; in data set [23], 42 min. Besides, the Vd in [12] was found to be 1.72 L/kg; in data set [13] it was 1.97 L/kg; in data set [19] it was 1.1 L/kg; in data set [20] it was 1.74 L/kg; in data set [24] it was 0.19 L/kg; in [25], 0.5 L/kg. Also, the AUC was found to be 5200 ng·h/mL in [14], 11800 ng·h/mL in [21] and 10200 ng·h/mL in [26]. Moreover, the results for the clearance in data set [15], in data set [22] and in data set [27] were 16 mL/min/kg, 7.33 mL/min/kg and 8.5 mL/min/kg, respectively. For the same compound, the concentration at 6 h in data set [16] was 3800 ng/g. The concentration at 12 h in [17] is 1430 ng/g. The IC50 worked out at 0.9 nM in data set [28] and 1.3 nM in [29]. Moreover, the EC50 worked out at 3 nM in the data set with Hepatitis C virus [30] and 11 nM with Hepatitis C virus [31].
For orientation: Kp means tissue or fluid exposure divided by exposure in the circulation. Consider `CC(C)(C)CC[C@@]1(C)C(=O)C(C2=NS(=O)(=O)c3cc(NS(C)(=O)=O)ccc3N2)=C(O)c2ccccc21`, for which the concentration at 6 h in data set [32] was 2240 nM; in data set [16] it was 21800 ng/g. For the same compound, the concentration at 12 h in [33] came out at 320 nM; in [17], 4190 ng/g. For the same compound, the Kp at 6 h in [34] amounted to 17. Moreover, the Kp at 12 h in [35] amounted to 20.
